High-throughput results: PubChem, Johns Hopkins Ion Channel Center
Rows were chosen to be rich in hits. Some 3.5% of all compounds tested hit in one or more screens of this group.
MrgX1 agonist = agonists of human MrgX1 receptor, primary screen, HEK293 cells, Fluo-4 calcium flux; AID 588627, 2011; Fluo-4 calcium fluorescence, agonist mode; stronger effect = higher value; B-score at 10 µM; Mas-related G-protein coupled receptor member X1 (Homo sapiens), Q96LB2; hit rate 0.44% among 310,000;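 active = calcium response B-score plate-corrected fluorescence ratio at least 3 library SD, with starting fluorescence B-score inside 5 SD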
Target sequence (Q96LB2 whole entry, looked up): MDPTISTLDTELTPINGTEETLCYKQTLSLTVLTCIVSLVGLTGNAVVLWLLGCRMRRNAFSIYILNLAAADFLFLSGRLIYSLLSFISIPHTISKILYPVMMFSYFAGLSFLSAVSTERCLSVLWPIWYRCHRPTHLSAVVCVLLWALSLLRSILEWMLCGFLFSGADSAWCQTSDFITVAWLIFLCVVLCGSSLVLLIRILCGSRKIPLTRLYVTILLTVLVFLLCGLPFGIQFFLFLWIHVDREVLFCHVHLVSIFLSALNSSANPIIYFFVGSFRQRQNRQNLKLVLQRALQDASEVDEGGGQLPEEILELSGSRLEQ
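Assay system: stable human MrgX1 HEK293 cell line. Quantity: 15,000 cells per well. Schedule: cells plated overnight, dye loaded 0.5 h 37 °C, 0.5 h room temperature. Detection: Fluo-4 NW calcium-flux fluorescence, kinetic read. Read-out basis: peak-minus-minimum fluorescence over baseline, converted to B scores. Control set: positive and negative control wells on each plate.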
MrgX1 antagonist = antagonists of human MrgX1 receptor, primary screen, HEK293 cells, Fluo-4 calcium flux; Mas-related G-protein coupled receptor member X1 (Homo sapiens), Q96LB2; BAM8-22 antagonism; stronger effect = lower value; B-score at 10 µM; hit rate 1.3% among 310,000;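 active = calcium-response B-score plate-corrected more than 3 library SD below zero, starting fluorescence within 5 deviations, no agonist response on first addition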;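 note: peak minus trough fluorescence over baseline after final BAM8-22 challenge near maximal dose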
RGS4 act = RGS4 potentiators or activators, primary screen, cell-based, HEK293 M3R inducible RGS4, calcium flux. carbachol calcium flux Fluo4; stronger effect = lower value. B-score at 10 µM. hit rate 0.92% among 310,000;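 active = B-score of the integrated calcium signal more than 4 SD below the library mean, with starting fluorescence not abnormally high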;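 note: negative B-score means reduced calcium response which marks RGS4 activation or potentiation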
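Material: M3R-expressing HEK293 line, RGS4 induced by doxycycline | Schedule: Overnight RGS4 induction, 30 min dye load 37 °C, 20 min compound RT | Measured by: Fluo4 fluorescence kinetic imaging of calcium | Read-out: Integrated calcium ratio converted to B score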
RGS4 block = RGS4 inhibitors, primary screen, cell-based, HEK293 M3R inducible RGS4, calcium flux | Regulator of G-protein signaling 4 (Homo sapiens), P49798 | Fluo-4 calcium flux; stronger effect = higher value; triggered by carbachol at its EC20 | B-score at 10 µM | hit rate 0.45% among 310,000 | AID 463165, 2010;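 active = B-score, a plate-corrected calcium signal, over three deviations above library mean, with baseline fluorescence within five deviations of library mean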;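 note: RGS4 expression induced by doxycycline in cells with stable M3 receptor; B-score is computed from the integrated fluorescence ratio over baseline after carbachol; higher B-score means a larger calcium signal and so more RGS4 inhibition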
Target sequence (P49798 whole entry, looked up): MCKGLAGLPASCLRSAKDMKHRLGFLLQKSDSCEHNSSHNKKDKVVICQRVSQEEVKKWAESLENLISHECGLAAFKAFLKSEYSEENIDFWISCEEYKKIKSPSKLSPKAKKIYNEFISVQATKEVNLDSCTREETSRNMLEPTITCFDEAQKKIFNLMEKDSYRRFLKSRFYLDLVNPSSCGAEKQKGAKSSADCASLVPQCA
MrgX1 allo act = positive allosteric modulators of MrgX1, primary screen, HEK293 cells, Fluo-4 calcium flux. Mas-related G-protein coupled receptor member X1 (Homo sapiens), Q96LB2. FDSS; stronger effect = higher value. B-score at 10 µM. hit rate 0.63% among 310,000;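 active = plate-corrected calcium response at least 3 library SD above typical, normal starting fluorescence, not activating the receptor alone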;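 note: compound read alongside a low EC10 to EC30 dose of BAM8-22 agonist; peak minus trough fluorescence over baseline measured at the second addition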
MrgX1 ag reconf = MrgX1 receptor agonists, duplicate retest, confirmation, HEK293 cells, Fluo-4 calcium flux | Fluo-4 calcium fluorescence, FDSS | shares compounds with MrgX1 agonist | activation, % at 10 µM | hit rate 78% among 600;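 active = calcium signal rise, corrected for plate position, at least 3 library SD high, with starting brightness within 5 such deviations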
HEK293 Ca flux = nonspecific calcium signal in parental HEK293, confirmation, counter-screen for MrgX1 antagonist project, parental HEK293 cells, Fluo-4 calcium flux; hit rate 2% among 4,000; fluorescence ratio F(max-min)/F0 at 10 µM; shares compounds with MrgX1 antagonist; Fluo-4 calcium fluorescence, FDSS;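 active = duplicate-averaged calcium fluorescence ratio at least three times the standard deviation of buffer wells, a nonspecific response in parental cells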
HEK293 Ca counter = calcium response in parental HEK293 cells, primary screen, counter-screen for MrgX1 allosteric activator project, cell-based, Fluo-4 calcium flux, duplicate | shares compounds with MrgX1 antagonist | Fluo-4 fluorescence ratio; stronger effect = higher value | fluorescence ratio F(max-min)/F0 at 10 µM | hit rate 0.4% among 4,000 | AID 624114, 2012;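 active = calcium fluorescence ratio, averaged over duplicates, at least 3 SD of the buffer-well ratio, meaning a nonspecific response in receptor-free cells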;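 note: untransfected parental HEK293 lacking MrgX1 used as counterscreen for MrgX1 allosteric activators; fluorescence change taken during the second addition on a kinetic imager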
HEK293 Ca cntr2 = calcium response in parental HEK293 cells, primary screen, counter-screen for MrgX1 agonist project, cell-based, Fluo-4 calcium flux, duplicate, agonist mode; shares compounds with MrgX1 antagonist; Fluo-4 calcium fluorescence (FDSS); stronger effect = higher value; fluorescence ratio F(max-min)/F0 at 10 µM; hit rate 8.7% among 4,000;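 active = calcium fluorescence ratio at least three times the spread of buffer wells, meaning a non-specific response in parental cells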
* marks the source's active call; other numbers are inactive results; i = inactive; / = no result shown.

SMILES	MrgX1 agonist	MrgX1 antagonist	RGS4 act	RGS4 block	MrgX1 allo act	MrgX1 ag reconf	HEK293 Ca flux	HEK293 Ca counter	HEK293 Ca cntr2
O=C(Nc1ccccn1)c1ccc(S(=O)(=O)N2CCCCC2)cc1	i	i	i	i	i	/	/	/	/
Cc1nn(Cc2ccccc2)c2c1C(c1cccc(Cl)c1)C(C#N)=C(N)O2 (stereo not given)	35*	i	i	i	i	174%*	i	i	47*
Cc1ccccc1NC(=O)CN1CCOCC1	35*	i	i	i	i	i	i	i	i
Cn1c(=O)c2c(nc(N3CCCCCC3)n2CC(O)COc2ccccc2)n(C)c1=O (stereo not given)	i	i	i	i	i	/	/	/	/
O=C(Cn1nc(Cl)nc1Cl)c1ccc2c(c1)OCCO2	53*	i	i	i	i	194%*	i	i	i
Cc1onc(-c2ccccc2)c1C(=O)NC(=S)NNC(=O)c1ccccc1O	107*	i	i	i	i	714%*	i	i	132*
CCCc1cc(=O)oc2cc(C)cc(OCC(=O)NC(Cc3ccc(Cl)cc3)C(=O)O)c12 (stereo not given)	i	i	i	i	i	/	/	/	/
Cc1cc(C)nc(/N=C(\N)Nc2ccc(SC(F)F)cc2)n1	57*	i	i	i	i	444%*	i	i	98*
CN(C)c1ccc(/C=C(/C(=O)c2ccc(Cl)cc2Cl)n2cncn2)cc1	77*	i	i	i	i	i	0.33*	i	i
CCN1CCN(c2oc(COc3ccc(Cl)cc3)nc2C#N)CC1	i	i	i	i	i	/	/	/	/
COc1ccc(C(=O)c2no[n+]([O-])c2C(=O)c2ccc(OC)cc2)cc1	67*	i	i	i	i	186%*	i	i	57*
Cc1ccc(C)c(N/C(N)=N/c2nc(C)cc(C)n2)c1	59*	i	i	i	i	385%*	i	i	85*
Cc1ccc(NS(=O)(=O)c2ccc(C(=O)N3CC(C)CC(C)C3)cc2)cc1 (stereo not given)	28*	i	i	i	i	151%*	i	i	71*
Cc1cc(=O)[nH]c(SCC(=O)Nc2ccc(Br)cc2)c1C#N	72*	i	i	i	i	375%*	i	i	84*
CCOC(=O)c1ccc(NC(=S)N2CCCC(C(=O)N3CCCC3)C2)cc1 (stereo not given)	i	i	i	i	i	/	/	/	/
CC(=O)c1ccc(S(=O)(=O)N(C)CCCC(=O)N(C)Cc2c(F)cccc2Cl)cc1	i	i	i	i	i	/	/	/	/
CCN(CC(=O)Nc1c(F)cccc1F)C(=O)CNC(=O)c1ccc(C)s1	i	i	i	i	i	/	/	/	/
CCCc1[nH]n(-c2nc3ccccc3s2)c(=O)c1C=NCC(C)C	29*	i	i	i	i	227%*	i	i	59*
Nc1c(C(=O)Nc2nc3ccccc3s2)sc2nc(-c3cccs3)ccc12	29*	i	i	i	i	157%*	i	i	i
O=C1c2ccccc2C(=O)N1CC(O)COc1ccccc1Cl (stereo not given)	i	i	i	i	i	/	/	/	/
Cc1c(CCO)c(=O)[nH]n1S(=O)(=O)c1ccc(Cl)cc1Cl	i	i	i	i	i	/	/	/	/
CCC(=O)N1CCN(c2ccc(NC(=O)COc3ccc(C)cc3C)cc2)CC1	i	i	i	i	i	/	/	/	/
CN(C)CCOc1ccc2c(c1)Sc1ccccc1CC2=O	55*	i	i	i	i	i	i	i	i
Cc1ccc(C(=O)OCC(=O)N(CC(C)C)c2c(N)n(Cc3ccccc3)c(=O)[nH]c2=O)o1	i	i	i	i	i	/	/	/	/
O=C(c1ccc([N+](=O)[O-])cc1)N(Cc1ccc(Br)cc1)N1C(=O)CCCC1=O	71*	i	i	i	i	521%*	i	i	96*
SMILES	MrgX1 agonist	MrgX1 antagonist	RGS4 act	RGS4 block	MrgX1 allo act	MrgX1 ag reconf	HEK293 Ca flux	HEK293 Ca counter	HEK293 Ca cntr2
Cc1ccc(Cl)cc1NC(=O)CC(O)(C(F)(F)F)C(F)(F)F	29*	i	i	i	i	196%*	i	i	47*
Cc1ccc(-c2ccc(CCC(=O)O)n2-c2cccc(O)c2)cc1	28*	i	i	i	i	135%*	i	i	i
Cc1[nH]n(-c2ccc(Cl)cc2)c(=O)c1C(=O)c1ccccc1	40*	i	i	i	i	82%*	i	i	i
CSc1nnc(C)c(/C=C/Nc2ccc(F)cc2)n1	30*	i	i	i	i	152%*	i	i	i
Cc1ccc(NC(=O)CCl)cc1S(=O)(=O)N1CCCCCC1	29*	i	i	i	i	169%*	i	i	i
ClCC1CN(Cc2ccccc2Cl)CCO1 (stereo not given)	i	i	i	i	i	/	/	/	/
CC(=O)NC1(C(F)(F)F)NC(=O)N(c2ccc(F)cc2)C1=O (stereo not given)	i	i	i	i	i	/	/	/	/
COc1ccccc1OCCNC(=O)CC(NC(C)=O)c1ccccc1 (stereo not given)	i	i	i	i	i	/	/	/	/
CSc1nnc(C)c(/C=C/Nc2ccc(Cl)cc2)n1	45*	i	i	i	i	248%*	0.36*	i	74*
COc1cc(C#N)ccc1OCC(=O)N1CCc2ccccc2C1	50*	i	i	i	i	i	i	i	i
